Results as given in ChEMBL document CHEMBL1145926, “Polyamine-iron chelator conjugate” (J Med Chem, 2003).

Key:
[1] = target: T1, S-adenosylmethionine decarboxylase proenzyme 1 (Mus musculus) (UniProt P0DMN7); assay: Compound was tested for the enzyme activity against S-Adenosyl-methionine decarboxylase in L1210 cells and expressed as percent compound found in untreated controls.; format: cell-based
T1 sequence (whole entry): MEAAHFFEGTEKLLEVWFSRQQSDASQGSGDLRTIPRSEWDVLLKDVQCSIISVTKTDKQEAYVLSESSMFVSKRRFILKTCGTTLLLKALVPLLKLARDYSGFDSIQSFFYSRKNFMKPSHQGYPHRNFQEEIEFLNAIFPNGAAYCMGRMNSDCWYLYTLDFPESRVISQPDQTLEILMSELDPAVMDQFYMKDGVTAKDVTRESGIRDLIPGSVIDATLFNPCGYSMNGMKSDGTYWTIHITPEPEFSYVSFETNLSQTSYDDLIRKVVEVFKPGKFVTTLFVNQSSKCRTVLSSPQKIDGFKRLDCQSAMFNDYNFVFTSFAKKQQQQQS
How it was run: (§1)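 L1210 cells were treated at 1 µM for 6 h. AdoMetDC activity was measured as 14CO2 released from [14C]carboxyl-labeled S-adenosyl-L-methionine and expressed as percent of untreated control. Controls were untreated cells and 1 µM DEHSPM-treated cells. Results are the mean of at least three experiments.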

[2] = tested on: L1210; assay: Compound was determined for spermine (SPM) level in L1210 cells after treatment at a concentration of 0.2 uM and expressed as percent compound found in untreated controls.; format: functional, Mus musculus
How it was run: (§2)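 L1210 cells in RPMI-1640 with 10% FBS, HEPES-MOPS, 1 mM glutamine and 1 mM aminoguanidine were exposed to 0.2 µM during log growth for 48 h. Cells were washed three times in ice-cold incomplete medium, extracted with 0.6 N perchloric acid and freeze-fractured three times. Putrescine, spermidine and spermine were measured by HPLC and expressed as percent of untreated control.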

[3] = tested on: L1210; assay: Compound was determined for spermidine (SPD) level in L1210 cells after treatment at a concentration of 0.2 uM and expressed as percent compound found in untreated controls.; format: functional, Mus musculus; how it was run: as §2
[4] = tested on: L1210; assay: Compound was tested for the growth inhibition of L1210 cell at a duration of 96 h; format: functional, cell-based; settings: Mus musculus, L1210, 96 h
[5] = tested on: L1210; assay: Compound was determined for putrescine (PUT) level in L1210 cells after treatment at a concentration of 0.2 uM and expressed as percent compound found in untreated controls.; format: functional, Mus musculus; how it was run: as §2
[6] = Compound was tested for the inhibition of spermidine transporter by using [3H]SPD transport in L1210 cell; format: functional, cell-based, Mus musculus
How it was run: (§3)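 L1210 cell suspensions were incubated in culture medium with [3H]spermidine, either alone or with graduated concentrations of competitor. Cells were pelleted, washed, digested, neutralized and scintillation-counted. Ki was derived from Lineweaver–Burk plots assuming competitive inhibition against spermidine, as the mean of two to three experiments.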

[7] = target: T2, Ornithine decarboxylase (Mus musculus) (UniProt P00860); assay: Compound was tested for the enzyme activity against ornithine decarboxylase (ODC) in L1210 cells and expressed as percent compound found in untreated controls.; format: cell-based
T2 sequence (whole entry): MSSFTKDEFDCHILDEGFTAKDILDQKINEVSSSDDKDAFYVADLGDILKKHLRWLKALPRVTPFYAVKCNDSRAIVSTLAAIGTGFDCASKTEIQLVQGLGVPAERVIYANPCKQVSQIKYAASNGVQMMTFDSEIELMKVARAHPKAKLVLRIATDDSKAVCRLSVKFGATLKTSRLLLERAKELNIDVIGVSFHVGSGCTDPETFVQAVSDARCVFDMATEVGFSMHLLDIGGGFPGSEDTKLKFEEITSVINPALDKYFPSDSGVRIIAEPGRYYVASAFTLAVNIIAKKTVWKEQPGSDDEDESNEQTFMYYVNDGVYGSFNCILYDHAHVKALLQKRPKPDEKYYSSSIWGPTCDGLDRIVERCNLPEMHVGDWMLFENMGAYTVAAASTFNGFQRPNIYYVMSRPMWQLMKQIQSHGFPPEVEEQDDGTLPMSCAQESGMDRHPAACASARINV
How it was run: (§4)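 L1210 cells were treated at 1 µM for 4 h. ODC activity was measured as 14CO2 released from [14C]carboxyl-labeled L-ornithine and expressed as percent of untreated control. Controls were untreated cells and 1 µM DEHSPM-treated cells. Results are the mean of at least three experiments.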

[8] = target: Diamine acetyltransferase 1 (Mus musculus) (UniProt P48026); assay: Compound was tested for the enzyme activity against Spermidine/spermine N1-acetyl transferase (SSAT) in L1210 cells and expressed as percent compound found in untreated controls.; format: cell-based
How it was run: (§5)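 L1210 cells were treated for 48 h at 10 µM, or at 0.2 µM for the conjugate. SSAT activity was measured as [14C]N1-acetylspermidine formed from spermidine and [14C]acetyl-CoA, expressed as percent of untreated control. The positive control was 2 µM DENSPM. Results are the mean of at least three experiments.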

[9] = tested on: L1210; assay: Compound was determined for spermidine (SPD) level in L1210 cells after treatment at a concentration of 50 uM and expressed as percent compound found in untreated controls.; format: functional, Mus musculus
How it was run: (§6)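 Murine L1210 leukaemia cells, kept in log-phase suspension in RPMI-1640 with 10% FBS, 1 mM glutamine and 1 mM aminoguanidine at 37 °C, 5% CO2, were treated at 50 μM for 48 h. Cells were washed three times in ice-cold incomplete medium, extracted with 0.6 N perchloric acid and freeze-fractured. Putrescine, spermidine and spermine were then measured by HPLC and expressed as percent of untreated control.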

[10] = tested on: L1210; assay: Compound was determined for spermine (SPM) level in L1210 cells after treatment at a concentration of 50 uM and expressed as percent compound found in untreated controls.; format: functional, Mus musculus; how it was run: as §6
[11] = tested on: L1210; assay: Compound was determined for putrescine (PUT) level in L1210 cells after treatment at a concentration of 50 uM and expressed as percent compound found in untreated controls.; format: functional, Mus musculus; how it was run: as §6
[12] = Compound was tested for the inhibition of spermidine transporter by using [3H]SPD transport in murine L1210 cell; format: functional, cell-based, Mus musculus; how it was run: as §3
[13] = tested on: L1210; assay: Compound was determined for spermidine (SPD) level in L1210 cells after treatment at a concentration of 100 uM and expressed as percent compound found in untreated controls.; format: functional, Mus musculus
[14] = target: T1, S-adenosylmethionine decarboxylase proenzyme 1 (Mus musculus); assay: Compound was tested for the enzyme activity against S-Adenosyl-methionine decarboxylase in murine L1210 cells and expressed as percent compound found in untreated controls.; format: cell-based; how it was run: as §1
[15] = tested on: L1210; assay: Compound was determined for putrescine (PUT) level in murine L1210 cells after treatment at a concentration of 100 uM and expressed as percent compound found in untreated controls.; format: functional, Mus musculus
[16] = target: T2, Ornithine decarboxylase (Mus musculus); assay: Compound was tested for the enzyme activity against ornithine decarboxylase (ODC) in murine L1210 cells and expressed as percent compound found in untreated controls.; format: cell-based; how it was run: as §4
[17] = tested on: L1210; assay: Compound was tested for the growth inhibition of murine L1210 cell at a duration of 96 h; format: functional, cell-based; settings: Mus musculus, L1210, 96 h
How it was run: (§7)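 Log-phase suspension cultures of murine L1210 cells (0.5–1.0 × 10^5 cells/mL) were grown in RPMI-1640 with 10% FBS and 1 mM aminoguanidine at 37 °C and 5% CO2. Cells were treated, reseeded and counted to give percent of control growth. IC50 is the concentration reducing growth to 50% of control after 48 or 96 h, as the mean of at least two experiments.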

[18] = tested on: L1210; assay: Compound was tested for the growth inhibition of murine L1210 cell at a duration of 48 h; format: functional, cell-based; settings: Mus musculus, L1210, 48 h; how it was run: as §7
[19] = target: Diamine acetyltransferase 1 (Mus musculus) (UniProt P48026); assay: Compound was tested for the enzyme activity against Spermidine/spermine N1-acetyl transferase (SSAT) in murine L1210 cells and expressed as percent compound found in untreated controls.; format: cell-based; how it was run: as §5
[20] = tested on: L1210; assay: Compound was determined for spermine (SPM) level in murine L1210 cells after treatment at a concentration of 100 uM and expressed as percent compound found in untreated controls.; format: functional, Mus musculus
[21] = tested on: L1210; assay: Compound was determined for spermine (SPM) level in L1210 cells after treatment at a concentration of 100 uM and expressed as percent compound found in untreated controls.; format: functional, Mus musculus
[22] = tested on: L1210; assay: Compound was determined for putrescine (PUT) level in L1210 cells after treatment at a concentration of 100 uM and expressed as percent compound found in untreated controls.; format: functional, Mus musculus
[23] = tested on: L1210; assay: Compound was tested for the growth inhibition of L1210 cell at a duration of 48 h; format: functional, cell-based; settings: Mus musculus, L1210, 48 h

Diamine acetyltransferase 1 (Mus musculus), sequence (P48026 whole entry): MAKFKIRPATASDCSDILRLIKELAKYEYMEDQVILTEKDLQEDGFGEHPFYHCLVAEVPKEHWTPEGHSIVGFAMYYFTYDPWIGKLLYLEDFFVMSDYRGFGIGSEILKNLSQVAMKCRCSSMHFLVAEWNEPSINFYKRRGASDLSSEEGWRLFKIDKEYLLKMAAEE

## Cc1c(O)c(=O)ccn1CCCNCCCCNCCCN
[1]
  Activity: 77%
[2]
  Activity: 139%
[3]
  Activity: 64%
[4]
  IC50: 0.2 µM
[5]
  Activity: 33%
[6]
  Ki: 3.7 µM
[7]
  Activity: 20%
[8]
  Activity: 275%

## Cc1c(O)c(=O)ccn1C [DEFERIPRONE]
[9]
  Activity: 117%
[10]
  Activity: 127%
[1]
  Activity: 120%
[6]
  Ki: > 500 µM
[11]
  Activity: 104%
[7]
  Activity: 114%
[8]
  Activity: 108%

## CC(=O)NCCCNCCCCNCCCN
[12]
  Ki: 10 µM
[13]
  Activity: 71%
[14]
  Activity: 86%
[15]
  Activity: 24%
[16]
  Activity: 25%
[17]
  IC50: > 100 µM
[18]
  IC50: > 100 µM
[19]
  Activity: 180%
[20]
  Activity: 111%

## CCNCCCNCCCCNCCCN
[8]
  Activity: 150%

## CCCNCCCCNCCCN
[13]
  Activity: 33%
[21]
  Activity: 103%
[22]
  Activity: 0%
[1]
  Activity: 64%
[6]
  Ki: 8.5 µM
[23]
  IC50: > 100 µM
[7]
  Activity: 14%
[8]
  Activity: 500%
